This note sets out measurements from ChEMBL document CHEMBL3826910, “Discovery of 3-(5'-Substituted)-Benzimidazole-5-(1-(3,5-dichloropyridin-4-yl)ethoxy)-1H-indazoles as Potent Fibroblast Growth Factor Receptor Inhibitors: Design, Synthesis, and Biological Evaluation” (J Med Chem, 2016).

Activity calls are given as the source filed them. The rule behind the calls is not given here.

Data set [1] concerns the target Vascular endothelial growth factor receptor 1 (Homo sapiens, UniProt P17948). Briefly: Inhibition of recombinant human Flt1 using poly (Glu, Tyr) 4:1 as substrate after 60 mins by ELISA. A digest of the protocol:
(§1)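 Purified recombinant kinases tested by ELISA on plates pre-coated with 20 µg/mL poly(Glu,Tyr) 4:1. Reaction run 60 min at 37 °C. Read-out: PY99 anti-phosphotyrosine antibody, HRP anti-mouse IgG and o-phenylenediamine/H2O2, with A490 measured. IC50 from inhibition curves, two independent experiments.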
On the technique in general: An ELISA detects its analyte on a solid surface through an enzyme-linked reagent.

Data set [2] can be described thus: cells. Particulars: Homo sapiens, RT-112, 72 h.
Data set [3] concerns the target Platelet-derived growth factor receptor beta (Homo sapiens, UniProt P09619). The data set can be described thus: Inhibition of recombinant human PDGFRbeta using poly (Glu, Tyr) 4:1 as substrate after 60 mins by ELISA. The method in brief:
as §1

Data set [4] deals with NCI-H1581. The data set can be described thus: Antitumor activity against human NCI-H1581 cells xenografted in nude mouse assessed as tumor growth inhibition at 10 mg/kg, po qd administered for 21 days measured on day 21 post last dose relative to vehicle-treated control. In kind it is functional. The following applies: 504 h, read-out: TGI. The method in brief:
(§2)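 Female nude mice (4–6 weeks) housed under SPF conditions. NCI-H1581 tumours were first grown from 5 × 10^6 cells s.c., and 1.5 mm3 fragments were then transplanted s.c. into the right flank. At 115 mm3, mice were randomized and given vehicle or compound orally once daily for 21 days (2 or 10 mg/kg). Tumours were measured by caliper twice weekly, with TV = length × width²/2.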
A general note: A xenograft is tissue or cells of one species grown in another, often human tumour cells in immunodeficient mice.

The target in data set [5] is T1, Fibroblast growth factor receptor 2 (Homo sapiens, UniProt P21802). Briefly: Inhibition of FGFR2 in human SNU15 cells assessed as reduction of PLCgamma phosphorylation at 0.1 to 10 nM after 2 hrs by Western blot method. In kind it is cell-based. (Immunoblotting shows a protein as a band on a membrane.)
T1 sequence (P21802 22-821 limits assumed): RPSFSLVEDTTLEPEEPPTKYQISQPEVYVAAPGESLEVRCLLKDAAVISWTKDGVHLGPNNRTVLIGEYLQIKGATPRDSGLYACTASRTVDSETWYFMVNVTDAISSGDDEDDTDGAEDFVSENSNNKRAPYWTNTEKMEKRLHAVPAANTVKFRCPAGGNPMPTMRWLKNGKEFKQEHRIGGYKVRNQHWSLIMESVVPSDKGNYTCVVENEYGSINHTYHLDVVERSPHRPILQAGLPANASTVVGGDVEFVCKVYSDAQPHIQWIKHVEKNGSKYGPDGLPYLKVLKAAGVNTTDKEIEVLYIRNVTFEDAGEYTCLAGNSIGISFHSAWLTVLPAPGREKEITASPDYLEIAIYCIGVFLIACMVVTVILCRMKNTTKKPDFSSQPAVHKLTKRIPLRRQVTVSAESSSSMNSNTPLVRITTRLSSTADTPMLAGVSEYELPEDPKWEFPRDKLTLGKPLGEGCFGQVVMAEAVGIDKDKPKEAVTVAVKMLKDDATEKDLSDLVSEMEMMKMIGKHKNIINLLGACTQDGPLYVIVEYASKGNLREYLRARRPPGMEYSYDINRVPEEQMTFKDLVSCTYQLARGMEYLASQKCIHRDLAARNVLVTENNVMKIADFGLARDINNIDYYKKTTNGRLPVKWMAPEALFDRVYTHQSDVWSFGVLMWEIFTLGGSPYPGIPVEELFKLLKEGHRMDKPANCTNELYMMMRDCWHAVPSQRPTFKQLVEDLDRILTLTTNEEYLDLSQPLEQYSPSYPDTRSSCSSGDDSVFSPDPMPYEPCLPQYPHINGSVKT
For data set [6], the system named is NCI-H1581. Briefly: Antiproliferative activity against FGFR1-amplified human NCI-H1581 cells after 72 hrs by CCK8/MTT assay. The format is functional, cell-based. Particulars: NCI-H1581, 72 h.
The target in data set [7] is Receptor tyrosine-protein kinase erbB-2 (Homo sapiens, UniProt P04626). Briefly: Inhibition of recombinant human ErbB2 using poly (Glu, Tyr) 4:1 as substrate after 60 mins by ELISA. A digest of the protocol:
as §1

The target of data set [8] is Fibroblast growth factor receptor 1 (Homo sapiens, UniProt P11362). Briefly: Inhibition of FGFR1 in human KG1 cells assessed as reduction of PLCgamma phosphorylation at 0.1 to 10 nM after 2 hrs by Western blot method. In kind it is cell-based. Particulars: KG-1. A digest of the protocol: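 KG-1 cells treated at indicated concentrations for 2 h, then lysed in 1× SDS sample buffer. Lysates run on 10% SDS-PAGE, transferred to nitrocellulose, and probed for phospho-FGFR, PLCγ and Erk. Detection by enhanced chemiluminescence.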
Sequence of Fibroblast growth factor receptor 1 (P11362 22-822 limits assumed): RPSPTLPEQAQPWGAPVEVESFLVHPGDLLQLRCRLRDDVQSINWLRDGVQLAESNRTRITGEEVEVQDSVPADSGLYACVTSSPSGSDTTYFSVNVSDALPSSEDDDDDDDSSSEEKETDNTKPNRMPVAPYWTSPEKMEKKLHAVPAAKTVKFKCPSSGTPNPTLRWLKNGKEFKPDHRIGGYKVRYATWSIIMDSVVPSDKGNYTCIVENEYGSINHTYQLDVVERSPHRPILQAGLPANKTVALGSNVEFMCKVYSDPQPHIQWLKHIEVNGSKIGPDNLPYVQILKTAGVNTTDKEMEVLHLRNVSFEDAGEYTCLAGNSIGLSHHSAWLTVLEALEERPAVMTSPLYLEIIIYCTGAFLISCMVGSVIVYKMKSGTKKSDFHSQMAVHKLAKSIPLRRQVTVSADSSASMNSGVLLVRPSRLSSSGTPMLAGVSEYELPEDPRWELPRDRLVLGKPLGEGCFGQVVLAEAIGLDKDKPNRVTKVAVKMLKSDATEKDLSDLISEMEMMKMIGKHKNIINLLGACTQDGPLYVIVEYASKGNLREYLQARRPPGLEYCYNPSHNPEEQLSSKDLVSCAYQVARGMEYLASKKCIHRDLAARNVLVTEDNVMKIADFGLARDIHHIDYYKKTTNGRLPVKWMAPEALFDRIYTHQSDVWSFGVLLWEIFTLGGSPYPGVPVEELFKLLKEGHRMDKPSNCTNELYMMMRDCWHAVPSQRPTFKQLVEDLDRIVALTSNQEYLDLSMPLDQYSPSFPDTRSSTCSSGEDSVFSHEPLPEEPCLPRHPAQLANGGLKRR

Data set [9] deals with Fibroblast growth factor receptor 3 (Homo sapiens, UniProt P22607). The data set can be described thus: Inhibition of recombinant human FGFR3 using poly (Glu, Tyr) 4:1 as substrate after 60 mins by ELISA. A digest of the protocol: as §1
Data set [10] in a line: AUC (0 to infinity) in Sprague-Dawley rat at 1 mg/kg, iv. In kind it is ADME, organism-based. Further details: dose 1 mg/kg, time infinity, route intravenous. Particulars: in vivo.
Data set [11] deals with T1, Fibroblast growth factor receptor 2. Briefly: Inhibition of FGFR2 in human SNU15 cells assessed as reduction of ERK phosphorylation at 0.1 to 10 nM after 2 hrs by Western blot method. In kind it is cell-based.
Data set [12] in a line: Volume of distribution at steady state in Sprague-Dawley rat at 1 mg/kg, iv. The following applies: in vivo, read-out: Vdss. In kind it is ADME, organism-based.
A short description of data set [13]: cells. The following applies: Homo sapiens, KG-1, 72 h.
For the next data set, the target named is Ephrin type-A receptor 2 (Homo sapiens, UniProt P29317). Briefly: Inhibition of recombinant human EPHA2 using poly (Glu, Tyr) 4:1 as substrate after 60 mins by ELISA. A digest of the protocol:
as §1

Data set [14] deals with NCI-H1581. The data set can be described thus: Antitumor activity against human NCI-H1581 cells xenografted in po dosed nude mouse assessed as tumor growth inhibition administered as qd for 21 days measured on day 21 post last dose. The format is functional, organism-based. The method in brief: as §2
Data set [15] has as its system NCI-H1581. The data set can be described thus: Antitumor activity against FGFR1-amplified human NCI-H1581 cells xenografted in nude mouse assessed as tumor growth inhibition at 2 mg/kg, po qd administered for 21 days measured on day 21 post last dose relative to vehicle-treated control. In kind it is functional. The following applies: 504 h, read-out: TGI. A digest of the protocol:
as §2

A short description of data set [16]: Oral bioavailability in Sprague-Dawley rat at 5 mg/kg. In kind it is ADME, organism-based. The following applies: in vivo. The method in brief: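 Male SD rats (n = 3) dosed orally by gavage at 5 mg/kg as a suspension in 0.5% CMC-Na. Quantified by LC-MS/MS. An IV arm (1 mg/kg) was run in parallel.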

Sequence of Vascular endothelial growth factor receptor 1 (P17948 whole entry): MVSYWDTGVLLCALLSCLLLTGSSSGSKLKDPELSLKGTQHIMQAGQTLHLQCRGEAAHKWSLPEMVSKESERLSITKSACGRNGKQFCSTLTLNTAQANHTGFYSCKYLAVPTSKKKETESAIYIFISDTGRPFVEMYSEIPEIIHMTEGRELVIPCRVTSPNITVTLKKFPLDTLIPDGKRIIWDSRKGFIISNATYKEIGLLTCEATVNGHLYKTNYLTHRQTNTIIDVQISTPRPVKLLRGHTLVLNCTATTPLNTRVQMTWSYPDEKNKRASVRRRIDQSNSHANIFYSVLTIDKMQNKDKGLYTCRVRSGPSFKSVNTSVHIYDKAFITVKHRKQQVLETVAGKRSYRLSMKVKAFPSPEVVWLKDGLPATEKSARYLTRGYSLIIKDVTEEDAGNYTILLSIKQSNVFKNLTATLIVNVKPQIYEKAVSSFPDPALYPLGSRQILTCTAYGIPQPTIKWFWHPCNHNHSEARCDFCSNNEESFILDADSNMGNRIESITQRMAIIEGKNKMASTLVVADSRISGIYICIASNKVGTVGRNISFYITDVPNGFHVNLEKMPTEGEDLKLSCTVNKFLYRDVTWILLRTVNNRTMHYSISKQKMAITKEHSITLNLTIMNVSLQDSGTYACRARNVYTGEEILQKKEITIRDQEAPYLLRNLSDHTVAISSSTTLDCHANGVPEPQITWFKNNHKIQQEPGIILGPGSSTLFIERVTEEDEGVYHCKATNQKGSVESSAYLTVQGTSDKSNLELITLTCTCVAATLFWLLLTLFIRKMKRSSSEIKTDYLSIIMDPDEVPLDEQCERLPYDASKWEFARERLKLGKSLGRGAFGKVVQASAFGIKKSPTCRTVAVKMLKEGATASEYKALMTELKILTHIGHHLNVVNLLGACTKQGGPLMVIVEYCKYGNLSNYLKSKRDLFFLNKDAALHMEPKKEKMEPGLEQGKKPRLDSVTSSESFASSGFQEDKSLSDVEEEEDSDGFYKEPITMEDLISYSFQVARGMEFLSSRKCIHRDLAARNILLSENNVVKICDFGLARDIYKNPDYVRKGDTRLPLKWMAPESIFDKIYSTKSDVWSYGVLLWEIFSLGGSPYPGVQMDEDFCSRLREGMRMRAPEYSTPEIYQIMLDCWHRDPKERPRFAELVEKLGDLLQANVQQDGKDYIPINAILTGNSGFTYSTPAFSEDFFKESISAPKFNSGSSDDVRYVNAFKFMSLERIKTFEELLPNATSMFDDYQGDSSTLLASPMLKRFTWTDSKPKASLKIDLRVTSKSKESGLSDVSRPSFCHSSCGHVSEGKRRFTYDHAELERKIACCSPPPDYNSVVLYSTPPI
Sequence of Platelet-derived growth factor receptor beta (P09619 whole entry): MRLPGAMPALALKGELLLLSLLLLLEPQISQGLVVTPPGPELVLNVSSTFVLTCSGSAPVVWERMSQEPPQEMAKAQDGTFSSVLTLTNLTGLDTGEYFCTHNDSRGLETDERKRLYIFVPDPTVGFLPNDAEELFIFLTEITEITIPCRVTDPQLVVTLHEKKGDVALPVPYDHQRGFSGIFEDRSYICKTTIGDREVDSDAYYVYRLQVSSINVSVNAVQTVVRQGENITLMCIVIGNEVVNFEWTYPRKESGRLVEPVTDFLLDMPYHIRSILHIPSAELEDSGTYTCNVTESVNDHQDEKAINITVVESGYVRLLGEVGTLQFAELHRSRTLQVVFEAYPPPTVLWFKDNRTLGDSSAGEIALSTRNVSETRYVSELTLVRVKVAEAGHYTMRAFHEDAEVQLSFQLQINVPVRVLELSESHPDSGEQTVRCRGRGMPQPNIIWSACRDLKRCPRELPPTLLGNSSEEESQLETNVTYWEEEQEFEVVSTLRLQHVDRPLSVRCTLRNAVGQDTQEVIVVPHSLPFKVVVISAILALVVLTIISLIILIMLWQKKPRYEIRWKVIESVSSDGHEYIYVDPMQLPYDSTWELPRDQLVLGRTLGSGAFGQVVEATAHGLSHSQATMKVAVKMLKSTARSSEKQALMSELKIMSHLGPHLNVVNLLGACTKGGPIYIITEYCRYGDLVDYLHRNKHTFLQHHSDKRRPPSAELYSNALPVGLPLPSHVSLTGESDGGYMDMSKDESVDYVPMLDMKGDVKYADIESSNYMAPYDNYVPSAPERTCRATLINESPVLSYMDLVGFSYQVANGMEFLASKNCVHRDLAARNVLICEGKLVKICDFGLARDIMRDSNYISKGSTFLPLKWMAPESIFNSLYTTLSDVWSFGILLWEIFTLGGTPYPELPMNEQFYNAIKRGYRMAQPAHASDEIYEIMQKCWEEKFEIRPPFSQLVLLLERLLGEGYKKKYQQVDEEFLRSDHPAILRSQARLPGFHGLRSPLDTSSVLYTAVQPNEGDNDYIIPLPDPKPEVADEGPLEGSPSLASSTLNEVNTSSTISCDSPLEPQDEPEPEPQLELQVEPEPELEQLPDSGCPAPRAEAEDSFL
Sequence of Ephrin type-A receptor 2 (P29317 whole entry): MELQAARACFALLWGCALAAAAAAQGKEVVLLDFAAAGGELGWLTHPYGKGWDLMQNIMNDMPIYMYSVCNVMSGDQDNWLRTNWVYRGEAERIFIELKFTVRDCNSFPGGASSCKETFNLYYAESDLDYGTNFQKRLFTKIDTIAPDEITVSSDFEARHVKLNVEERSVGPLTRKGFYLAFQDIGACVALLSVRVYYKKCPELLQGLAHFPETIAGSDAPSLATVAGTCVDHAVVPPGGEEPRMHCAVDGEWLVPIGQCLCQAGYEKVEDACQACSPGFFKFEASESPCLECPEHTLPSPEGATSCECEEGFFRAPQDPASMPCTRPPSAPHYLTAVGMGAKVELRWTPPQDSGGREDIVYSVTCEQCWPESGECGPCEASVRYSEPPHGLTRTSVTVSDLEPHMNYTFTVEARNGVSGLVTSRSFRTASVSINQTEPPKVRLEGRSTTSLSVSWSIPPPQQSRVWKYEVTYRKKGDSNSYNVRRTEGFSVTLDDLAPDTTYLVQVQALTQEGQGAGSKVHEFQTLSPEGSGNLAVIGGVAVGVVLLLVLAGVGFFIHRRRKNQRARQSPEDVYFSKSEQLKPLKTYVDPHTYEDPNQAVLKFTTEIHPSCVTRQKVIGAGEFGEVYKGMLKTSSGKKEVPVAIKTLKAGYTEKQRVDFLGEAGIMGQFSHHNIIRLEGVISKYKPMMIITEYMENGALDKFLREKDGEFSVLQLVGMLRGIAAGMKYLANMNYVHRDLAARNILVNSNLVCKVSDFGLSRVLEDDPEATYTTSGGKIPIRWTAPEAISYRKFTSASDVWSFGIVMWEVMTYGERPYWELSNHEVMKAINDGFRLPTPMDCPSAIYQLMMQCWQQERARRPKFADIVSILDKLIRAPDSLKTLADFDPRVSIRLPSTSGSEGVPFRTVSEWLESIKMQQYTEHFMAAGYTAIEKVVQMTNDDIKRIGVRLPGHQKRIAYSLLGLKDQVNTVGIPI

Turning to `C[C@@H](Oc1ccc2[nH]nc(-c3nc4cc(N5CCN(C)CC5)ccc4[nH]3)c2c1)c1c(Cl)cncc1Cl`, the IC50 in data set [1] was over 100 nM; in “cells [2]”, under 0.1 nM; in data set [3], over 1000 nM; in the data set with NCI-H1581 [6], 4.2 nM; in data set [7], over 1000 nM; in data set [9], 2 nM. Further, the figures for the IC50 in “cells [13]” and at Ephrin type-A receptor 2 were under 0.1 nM and over 100 nM, respectively. Also, in the data set on NCI-H1581 [4], the inhibition in vivo at 10 mg/kg was found to be 96.9%. The inhibition result in [5], in data set [8] and in data set [11] was “Active” in each case. This compound returned a total exposure AUC(0-inf) in data set [10] of 485 ng·h/mL. Further, in data set [12], the Vd turned out to be 5.8 L/kg. In the data set on NCI-H1581 [14], the TGI entry was “Dose-dependent effect”. In the data set with NCI-H1581 [15], the inhibition in vivo at 2 mg/kg is 44.5%. In [16], the bioavailability worked out at 33%.

The IC50 is the midpoint of a concentration-inhibition curve. The term AUC(0-inf) denotes total exposure, with the tail of the curve extrapolated. A high value points to high exposure. The term bioavailability denotes dose-corrected exposure relative to a reference, in per cent. A lower bioavailability goes with poor availability.
